The results in this text go back to ChEMBL document CHEMBL4118047, “Antiplasmodial Sesquiterpenoid Lactones from Trichospira verticillata: Structure Elucidation by Spectroscopic Methods and Comparison of Experimental and Calculated ECD Data” (J Nat Prod, 2017).

Structures are written as SMILES.

In one experiment the test system is Plasmodium falciparum. Nature of the experiment: Antiplasmodial activity against Plasmodium falciparum Dd2 after 72 hrs by SYBR Green I dye-based assay. Format: functional, organism-based. Particulars: Dd2, 72 h. The method in brief:
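Ring-stage Dd2 cultures at 1% hematocrit and 1% parasitemia grown 72 h at 37 °C under 5.05% CO₂/4.93% O₂/90.2% N₂ with increasing drug concentrations. Viability read by SYBR Green I DNA quantitation in lysis buffer (0.4 μL dye/mL). IC₅₀ by nonlinear regression. Mean of three independent determinations, each in duplicate, ±SEM.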

Another experiment deals with HEK293. The experiment in a line: Cytotoxicity against HEK293 cells assessed as reduction in cell viability after 24 hrs by resazurin dye based assay. The conditions noted are these: Homo sapiens, HEK293, 24 h. The method in brief:
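10,000 HEK293 cells per well allowed to adhere, then medium replaced with medium containing varying compound amounts for 24 h. Resazurin sodium salt (0.125 mg/mL, 10 μL per well) added for 2 h. Viability from fluorescence at 585 nm, excitation 540 nm.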
A general note: Alamar Blue is a resazurin reagent that responds to reducing activity.

The next experiment relates to A2780. Nature of the experiment: Antiproliferative activity against human A2780 cells after 2 days by alamar blue assay. Particulars: A2780, 48 h. Format: functional, cell-based.

`C[C@@H]1CC[C@H]2[C@@H](C)C(=O)O[C@@H]3O[C@@]4(C)CC[C@@H]1[C@]32OO4` [ARTEMISININ]: in the experiment with Plasmodium falciparum, the IC50 (usually the concentration at which inhibition is half-maximal) was determined as 0.007 µM.

Take `C=C(C)C(=O)O[C@H]1C/C(C)=C\C(=O)/C=C(\C)[C@@H](O)[C@@H]2OC(=O)C(COC(C)=O)=C12`: the IC50 was 56 µM in the experiment on HEK293 and 37.1 µM in the experiment on Plasmodium falciparum.

For the compound `C=C(C)C(=O)O[C@H]1C/C(C)=C\C(=O)C[C@@]2(C)O[C@H]2[C@H]2OC(=O)C(COC(C)=O)=C12`, the IC50 in the experiment on HEK293 came out at 23.8 µM; in the experiment on Plasmodium falciparum it was 12.1 µM.

For the compound `C=C(C)C(=O)O[C@H]1C/C(C)=C\C(=O)/C=C(C)/C=C2/OC(=O)C(COC(C)=O)=C21`, the results for the IC50 with A2780, with HEK293 and in the experiment on Plasmodium falciparum were 0.21 µM, 3.5 µM and 1.49 µM, respectively.

Turning to `C=C(C)C(=O)O[C@@H]1C/C(C)=C\[C@@]2(O)C=C(C)[C@H](O2)[C@H]2OC(=O)C(COC(C)=O)=C12`, the 50% inhibitory concentration (IC50) with HEK293 was found to be 58.8 µM; with Plasmodium falciparum, 44.3 µM.
